Bioassay records (PubChem)
The list is not random: actives were taken first. Their share in the collection is about 4.6%.
NALP1 yeast inh: blocks the NALP1 inflammasome reconstituted in yeast. actives 0.61% (n = 280,000). S. cerevisiae NALP1/ASC/caspase-1 growth, X-gal OD620, 72 h. inhibition, % at 10 µM; in the data active = inhibition mostly above about 24%, no sharp cut-off; inactive = mostly below about 32%
Pemphigus Ab inh: blocks pemphigus antibody binding to human desmoglein-3; binding (percent of control), % at 10 µM; actives 0.48% (n = 310,000); DSG3-coupled beads, scFv-anti-DSG3-GFP binding, flow cytometry; active compounds read low; P32926;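 active = binding more than 3 SD below its plate's average and above zero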;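 also: hits lower antibody fragment binding to DSG3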
Target sequence (P32926 whole entry, looked up, the tested form may be a part): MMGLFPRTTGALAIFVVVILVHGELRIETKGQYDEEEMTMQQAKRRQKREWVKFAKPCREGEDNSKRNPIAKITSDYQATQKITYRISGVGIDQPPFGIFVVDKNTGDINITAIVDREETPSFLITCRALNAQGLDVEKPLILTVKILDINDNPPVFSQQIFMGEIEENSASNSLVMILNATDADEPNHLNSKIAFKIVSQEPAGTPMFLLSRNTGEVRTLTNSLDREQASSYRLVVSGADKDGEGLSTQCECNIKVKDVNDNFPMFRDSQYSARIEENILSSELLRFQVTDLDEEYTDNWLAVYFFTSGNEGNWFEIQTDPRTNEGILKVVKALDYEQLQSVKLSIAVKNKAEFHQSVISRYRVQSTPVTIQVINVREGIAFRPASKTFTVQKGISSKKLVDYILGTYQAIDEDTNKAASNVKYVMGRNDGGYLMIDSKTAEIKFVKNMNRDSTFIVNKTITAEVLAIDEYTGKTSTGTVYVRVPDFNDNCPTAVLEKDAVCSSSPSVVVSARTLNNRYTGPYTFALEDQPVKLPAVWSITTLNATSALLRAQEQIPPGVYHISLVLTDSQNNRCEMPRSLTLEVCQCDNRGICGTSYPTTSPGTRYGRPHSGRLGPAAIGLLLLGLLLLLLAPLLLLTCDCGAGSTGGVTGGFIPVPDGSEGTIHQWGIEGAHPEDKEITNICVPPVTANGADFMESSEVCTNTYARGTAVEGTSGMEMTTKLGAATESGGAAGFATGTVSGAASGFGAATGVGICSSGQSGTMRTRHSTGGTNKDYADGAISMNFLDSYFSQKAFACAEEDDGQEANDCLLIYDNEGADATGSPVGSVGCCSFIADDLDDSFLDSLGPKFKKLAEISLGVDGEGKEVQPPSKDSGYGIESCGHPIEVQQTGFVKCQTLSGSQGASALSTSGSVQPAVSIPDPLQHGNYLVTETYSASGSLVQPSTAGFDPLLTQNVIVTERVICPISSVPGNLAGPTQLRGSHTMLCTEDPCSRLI
NLRP3 yeast inh: inhibitors of NALP3 inflammasome in yeast | Yeast reconstituted NLRP3/ASC/caspase-1, beta-gal luminescence, 24 h | inhibition, % at 10 µM | actives 0.39% (n = 330,000) | AID 2825;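 active = inhibition of 50% or more; inactive = inhibition below 50%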;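 also: plate controls were induced DMSO wells for no effect and uninduced yeast grown without galactose for full effect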
Arrestin-AP2 inh: human beta-arrestin and AP2 interaction inhibition | FITC-arrestin peptide / GST-AP2 beads, flow cytometry; AP2 beta2 appendage carries R879A mutation | inhibition, % at 10 µM | AID 504490 | actives 0.31% (n = 340,000);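 active = inhibition above a set limit, near 3 SD of compounds lacking own fluorescence, cut at about 54% in these data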;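 also: plate controls were DMSO wells for no effect and 5 µM unlabelled arrestin peptide for full effect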
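Measured by: flow cytometry, FL1 (488/535 nm); Material: AP2 appendage R879A on GSH beads; Evaluation: percent response; Timing: pre-incubation 12 min, peptide binding 1 h, room temperature; Also added: 50 nM FITC-arrestin peptide; Medium: PBS with 0.05% Tween 20 and 0.1% BSA.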
PolyA inh: yeast polyadenylation inhibition | S. cerevisiae SKY197-pL101 polyadenylation reporter, beta-gal luminescence; efflux-impaired pdr1/pdr3 knockout yeast; score 100 = 6 SD above DMSO | activity score, % at 12 µM | actives 0.02% (n = 300,000) | AID 1875;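 active = lowest replicate activity score at least 50, where 100 means six control SD above control mean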;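 also: yeast exposed to compound for 9 h at 30 °C; higher score means more reporter readthrough which indicates perturbed polyadenylation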
ALR inh: inhibitors of human sulfhydryl oxidase ALR; P55789; purified ALR, DTT oxidation, H2O2 HRP-luminol luminescence; inhibition, % (test concentration not listed); actives 3.8% (n = 290,000);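 active = mean replicate inhibition above about 79%, with every replicate also reaching it, limit read from the data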
Active calls of the source: *; ? = inconclusive; · = no result given.

SMILES	NALP1 yeast inh	Pemphigus Ab inh	NLRP3 yeast inh	Arrestin-AP2 inh	PolyA inh	ALR inh
Cc1cccc(NC(=S)N/N=C/c2cccc(O)c2)c1C	-9	92	-1	-4	-20	·
Fc1ccc(CSc2nc3ccccc3[nH]2)c2ccccc12	9	103	41	0	-16	2
CCOC(=O)c1sc(=S)n(CC)c1N	14	94	16	6	-8	99*
Cc1cc(Cc2ccc(N)c(C)c2)ccc1N	·	96	7	33	0	81*
Nc1c(NC2CCCCC2)c2ccccc2oc1=O	16	99	6	-1	4	99*
CN1/C(=C/C=C(C#N)C#N)C(C)(C)c2ccccc21	2	117	15	23	2	-53
CCC(C(=O)Nc1cnccn1)c1ccccc1 (configuration not stated)	22*	99	22	-4	8	-2
CN1CCCC(OC(=O)c2ccc(S(=O)(=O)N(C)C)cc2)C1 (configuration not stated)	16	96	-1	0	-3	2
COc1ccc(-c2cn(Cc3ccc(C(=O)NCc4ccc(C)cc4)cc3)c(C(C)N)n2)cc1 (configuration not stated)	·	118	13	3	38	-12
CCc1c(O)nc(SCC(=O)Nc2ccccc2C)n(-c2ccc(C)cc2)c1=O	-1	96	16	0	-4	?
O=C(Nc1ccc2c(c1)nc1n2CCOC1)c1ccco1	6	?	-8	-8	6	·
CC(=O)Nc1ccc(SCC(=O)N(CCC#N)c2cc(C)cc(C)c2)cc1	11	83	3	3	7	98*
O=C(NCCCN1CCCCCC1)c1ccc2c(Cl)c3c(nc2c1)CCCC3	13	90	2	-3	1	13
N=C(N)SCc1cn2ccccc2n1	19	95	14	5	-11	98*
CN1CCN(S(=O)(=O)c2ccc3c(c2)oc(=O)n3C)CC1	7	126	15	-4	-1	·
O=C(O)c1cccc2c(/C=N/Nc3ccccn3)c[nH]c12	·	89	1	9	6	98*
O=C(NNCc1ccc(O)cc1)c1ccccc1Cl	15	89	10	35	11	99*
CC1=Nc2ccccc2/C1=C/c1c(N)n2c(S(=O)(=O)C(C)C)nsc2nc1=O	2	94	6	-4	0	97*
COc1ccc(/C(C)=N/NC(=O)c2cccc(S(=O)(=O)N3CCCC3)c2)c(O)c1	·	97	16	1	13	6
Cc1ccc(S(=O)(=O)NNC(=O)CCC(=O)Nc2ccc(C)c(C)c2)cc1	-2	·	18	3	0	19
Cc1ccc(-c2csc(N3CCC(C(N)=O)CC3)n2)cc1	·	97	11	17	·	31
CCN(CC)c1ccc(/C=N/NC(=O)CNC(=O)c2ccccn2)cc1	-2	93	-15	17	-9	95*
CCn1c(O)c(C=NC2CCCC2)sc1=S	3	76	3	-12	-7	16
N#Cc1ccccc1Cn1c(=O)n(Cc2ccc(C(=O)NCc3ccco3)cc2)c(=O)c2sccc21	14	102	2	-2	4	94*
O=C(CCCCCCN1C(=O)c2ccccc2C1=O)NC1CCCCC1	12	-5.7*	25	-4	6	1
CC(=O)Nc1cccc(NC(=O)C(=O)c2cn(CC(=O)N3CCCC3)c3ccccc23)c1	·	106	·	·	·	·
COc1ccc(-c2nc(=S)[nH][nH]2)cc1OC	-14	106	18	-2	10	100*
Cc1cc(C)n(-c2nnc(C)n2/N=C/c2ccco2)n1	9	97	0	5	1	-3
CCc1ccc(NC(=S)NC2CCN(Cc3ccccc3)CC2)cc1	30	101	40	3	-47	96*
COc1cc(/C=N/NC(=O)c2cccc(C(=O)N/N=C/c3ccc(O)c(OC)c3)n2)ccc1O	-2	104	1	-7	3	2
